According to ChEMBL document CHEMBL2375279, “Synthesis and biological evaluation of helioxanthin analogues” (Bioorg Med Chem, 2013):
Activity calls are given as the source filed them. No cut-off for these calls is given here.

Legend:
[1] = Cytotoxicity against human HepA2 cells after 2 days by MTT assay; assay type: cell-based
Summary of the method: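 HepA2 cells were seeded in DMEM with 10% FCS, attached for 24 h, washed with PBS pH 7.0, and then exposed to various compound concentrations in serum-free DMEM for 48 h. Viable cell number in each well was then determined by MTT assay.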

[2] = system: Hepatitis B virus; experiment: Antiviral activity against Hepatitis B virus infected in human HepA2 cells assessed as inhibition of viral surface antigen production after 2 days by enzyme immunoassay; assay type: functional, organism-based; conditions: for EC50: HepA2, 48 h
Summary of the method: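 HepA2 cells (HepG2 transfected with two tandem HBV genome repeats, secreting HBsAg) were seeded at 3 × 10^4 per well (96-well) or 1 × 10^5 per well (24-well) in DMEM with 10% FCS for 24 h. They were washed twice with PBS pH 7.0 and treated with graded concentrations in serum-free DMEM for 48 h. Medium HBsAg was measured by enzyme immunoassay. EC50 is the concentration giving 50% of untreated HBsAg. Mean ± S.D., n = 3.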

[3] = system: Hepatitis B virus; experiment: Antiviral activity against Hepatitis B virus infected in human 1.3ES2 cells assessed as inhibition of viral DNA replication at 5 uM after 72 hrs by RT-PCR analysis; assay type: functional, organism-based
Summary of the method: (§1)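 1.3ES2 cells (HepG2 clone stably carrying a 1.3-fold HBV ayw genome) were seeded in 100 mm dishes, then exposed to compound (0, 1.0 or 5.0 µM) in serum-free DMEM for 72 h. Virion-associated HBV DNA in the medium was quantified by real-time PCR against a plasmid standard curve (10^3–10^7 copies), with 45 cycles of 95 °C 12 s and 54 °C 20 s. Mean ± S.D., n = 3.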

[4] = system: Hepatitis B virus; experiment: Antiviral activity against Hepatitis B virus infected in human 1.3ES2 cells assessed as reduction of viral RNA level at 5 uM after 48 hrs by Northern blot analysis; assay type: functional, organism-based
Summary of the method: (§2)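 1.3ES2 cells were grown to confluence in DMEM with 10% FCS, then switched to serum-free DMEM containing compound (0, 1.0 or 5.0 µM) for 48 h. Total RNA was extracted by phenol/guanidinium isothiocyanate, denatured in 2.2 M formaldehyde and run on a 1.2% agarose formaldehyde gel. It was blotted to nylon and probed with a 32P full-length HBV probe. The 3.5 kb and 2.4/2.1 kb bands were normalized to GAPDH.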

[5] = system: Hepatitis B virus; experiment: Antiviral activity against Hepatitis B virus infected in human 1.3ES2 cells assessed as inhibition of viral DNA replication after 72 hrs by RT-PCR analysis; assay type: functional, organism-based; summary of the method: as §1
[6] = system: Hepatitis B virus; experiment: Antiviral activity against Hepatitis B virus infected in human HepA2 cells assessed as inhibition of viral core promoter activity at 0.03 uM after 24 hrs by luciferase reporter gene assay; conditions: HepA2, 24 h
[7] = system: Hepatitis B virus; experiment: Antiviral activity against Hepatitis B virus infected in human 1.3ES2 cells assessed as reduction of HBeAg mRNA and pregenomic RNA level after 48 hrs by Northern blot analysis; assay type: functional, organism-based; summary of the method: as §2
[8] = system: Hepatitis B virus; experiment: Antiviral activity against Hepatitis B virus infected in human 1.3ES2 cells assessed as reduction of large HBsAg mRNA level after 48 hrs by Northern blot analysis; assay type: functional, organism-based; summary of the method: as §2
[9] = system: Hepatitis B virus; experiment: Antiviral activity against Hepatitis B virus infected in human HepA2 cells assessed as inhibition of viral core promoter activity after 24 hrs by luciferase reporter gene assay
[10] = system: Hepatitis B virus; experiment: Antiviral activity against Hepatitis B virus infected in human 1.3ES2 cells assessed as reduction of middle/major HBsAg mRNA level after 48 hrs by Northern blot analysis; assay type: functional, organism-based; summary of the method: as §2
[11] = system: Hepatitis B virus; experiment: Antiviral activity against Hepatitis B virus infected in human HepA2 cells assessed as inhibition of viral core promoter activity at 3 uM after 24 hrs by luciferase reporter gene assay; conditions: HepA2, 24 h

| SMILES | EC50 [2] | CC50 at 48 h [1] | further results |
| --- | --- | --- | --- |
| COc1cc(-c2c(CO)c(CO)cc3ccc4c(c23)OCO4)ccc1O | 2.73 µM | > 12.5 µM | – |
| COc1ccc(-c2c(CO)c(COC(C)=O)cc3ccc4c(c23)OCO4)cc1O | 0.49 µM | > 12.5 µM | – |
| CC(=O)OCc1cc2ccc3c(c2c(-c2ccc4c(c2)OCO4)c1CO)OCO3 | – | > 12.5 µM | – |
| COc1cc(-c2c(COC(C)=O)c(COC(C)=O)cc3ccc4c(c23)OCO4)ccc1OC(C)=O | 2.77 µM | > 12.5 µM | – |
| CCCCCC(=O)OCc1cc2ccc3c(c2c(-c2ccc(O)c(O)c2)c1COC(=O)CCCCC)OCO3 | > 12.5 µM | > 12.5 µM | – |
| COc1ccc(-c2c(CO)c(COC(C)=O)cc3ccc4c(c23)OCO4)cc1OC | 3.7 µM | > 12.5 µM | – |
| OCc1cc2ccc3c(c2c(-c2ccc(O)c(O)c2)c1CO)OCO3 | > 12.5 µM | > 12.5 µM | – |
| COc1ccc(-c2c(COC(C)=O)c(COC(C)=O)cc3ccc4c(c23)OCO4)cc1OC | 3.03 µM | > 12.5 µM | – |
| CC(=O)OCc1cc2ccc3c(c2c(-c2ccc(O)c(O)c2)c1COC(C)=O)OCO3 | > 12.5 µM | > 12.5 µM | – |
| CC(=O)OCc1cc2ccc3c(c2c(-c2ccc(OC(C)=O)c(OC(C)=O)c2)c1COC(C)=O)OCO3 | > 12.5 µM | > 12.5 µM | – |
| CCCCCC(=O)OCc1cc2ccc3c(c2c(-c2ccc4c(c2)OCO4)c1COC(=O)CCCCC)OCO3 | 1.9 µM | > 12.5 µM | – |
| CCCCCC(=O)OCc1cc2ccc3c(c2c(-c2ccc(OC)c(OC(=O)CCCCC)c2)c1COC(=O)CCCCC)OCO3 | > 12.5 µM | > 12.5 µM | – |
| COc1cc(-c2c(CO)c(COC(C)=O)cc3ccc4c(c23)OCO4)ccc1O | > 12.5 µM | > 12.5 µM | – |
| CCCCCC(=O)OCc1cc2ccc3c(c2c(-c2ccc(O)c(OC)c2)c1COC(=O)CCCCC)OCO3 | > 12.5 µM | > 12.5 µM | – |
| COc1cc(-c2c3c(cc4ccc5c(c24)OCO5)COC3=O)ccc1O | 3.94 µM | > 12.5 µM | – |
| COc1ccc(-c2c(COC(C)=O)c(COC(C)=O)cc3ccc4c(c23)OCO4)cc1OC(C)=O | 0.65 µM | > 12.5 µM | – |
| COc1ccc(-c2c(CO)c(CO)cc3ccc4c(c23)OCO4)cc1O | 0.67 µM | > 12.5 µM | – |
| COc1ccc(-c2c(CO)c(CO)cc3ccc4c(c23)OCO4)cc1OC | > 12.5 µM | > 12.5 µM | – |
| CCCCCC(=O)OCc1cc2ccc3c(c2c(-c2ccc(OC)c(OC)c2)c1CO)OCO3 | > 12.5 µM | > 12.5 µM | – |
| CC(=O)OCc1cc2ccc3c(c2c(-c2ccc(O)c(OC(C)=O)c2)c1COC(C)=O)OCO3 | > 12.5 µM | > 12.5 µM | – |
| CCCCCC(=O)OCc1cc2ccc3c(c2c(-c2ccc(OC)c(O)c2)c1COC(=O)CCCCC)OCO3 | 3.33 µM | > 12.5 µM | – |
| O=C1OCc2c1cc1ccc3c(c1c2-c1ccc2c(c1)OCO2)OCO3 [HELIOXANTHIN] | – | – | inhibition at 3 µM [11]: 30% |
| CCCCCC(=O)OCc1cc2ccc3c(c2c(-c2ccc(OC)c(O)c2)c1CO)OCO3 | 1.97 µM | > 12.5 µM | – |
| COc1cc(-c2c(COC(C)=O)c(COC(C)=O)cc3ccc4c(c23)OCO4)ccc1O | > 12.5 µM | > 12.5 µM | – |
| COc1cc(-c2c3c(cc4ccc5c(c24)OCO5)C(=O)OC3)ccc1O | – | > 12.5 µM | – |
| COc1ccc(-c2c3c(cc4ccc5c(c24)OCO5)COC3=O)cc1O | 1.74 µM | > 12.5 µM | – |
| O=C1OCc2cc3ccc4c(c3c(-c3ccc(O)c(O)c3)c21)OCO4 | 3.4 µM | > 12.5 µM | – |

Further lines, with some results ahead:

| EC50 [2] | SMILES | CC50 at 48 h [1] | further results |
| --- | --- | --- | --- |
| > 6 µM | O=C1c2cc3ccc4c(c3c(-c3ccc5c(c3)OCO5)c2CN1CCO)OCO4 | > 12.5 µM | – |
| > 6 µM | COc1cc(-c2c3c(cc4ccc5c(c24)OCO5)C(=O)OC3)ccc1OC(C)=O | > 12.5 µM | inhibition [3]: inactive; Activity [4]: inactive |
| > 6 µM | N#CCCN1Cc2c(cc3ccc4c(c3c2-c2ccc3c(c2)OCO3)OCO4)C1=O | > 12.5 µM | – |
| 0.06 µM | COc1ccc(-c2c3c(cc4ccc5c(c24)OCO5)C(=O)OC3)cc1OC(C)=O | > 12.5 µM | inhibition [5]: Dose-dependent effect; inhibition at 0.03 µM [6]: 40%; Activity [7]: Dose-dependent effect; Activity [8]: Dose-dependent effect; inhibition [9]: Dose-dependent effect; inhibition [2]: Dose-dependent effect; Activity [10]: Dose-dependent effect |
| 1.9 µM | CCCCCC(=O)OCc1cc2ccc3c(c2c(-c2ccc4c(c2)OCO4)c1CO)OCO3 | > 12.5 µM | – |
| 0.38 µM | O=C1OCc2c1cc1ccc3c(c1c2-c1ccc2c(c1)OC(F)(F)O2)OCO3 | > 12.5 µM | – |
| > 6 µM | COc1ccc(-c2c3c(cc4ccc5c(c24)OCO5)C(=O)OC3)cc1OC | – | – |
| > 6 µM | N#Cc1cc2ccc3c(c2c(-c2ccc4c(c2)OCO4)c1C#N)OCO3 | > 12.5 µM | – |
| > 12.5 µM | CC(=O)Oc1cc(-c2c3c(cc4ccc5c(c24)OCO5)C(=O)OC3)ccc1OCCCCCCCCC#N | > 12.5 µM | – |
| > 6 µM | CCCCCCCCOC(=O)CN1Cc2c(cc3ccc4c(c3c2-c2ccc3c(c2)OCO3)OCO4)C1=O | > 12.5 µM | – |
| > 12.5 µM | CCCCCOC(=O)CN1Cc2c(cc3ccc4c(c3c2-c2ccc3c(c2)OCO3)OCO4)C1=O | 3.05 µM | – |
| > 6 µM | O=C(O)CN1Cc2c(cc3ccc4c(c3c2-c2ccc3c(c2)OCO3)OCO4)C1=O | > 12.5 µM | – |
| 0.86 µM | COC(=O)CN1Cc2c(cc3ccc4c(c3c2-c2ccc3c(c2)OCO3)OCO4)C1=O | > 12.5 µM | – |
| > 12.5 µM | N#CCCCCCCCCOc1ccc(-c2c3c(cc4ccc5c(c24)OCO5)C(=O)OC3)cc1O | > 12.5 µM | – |
